Active and inactive are the calls of the source.
Columns and labels:
[1] = Displacement of [3H]D888 from rat cerebral cortex L-type calcium channel verapamil binding site; format: tissue-based
Mus musculus [2] = assay: Anticonvulsant activity in mouse assessed as protection against 6 Hz psychomotor seizure at 100 mg/kg, ip after 1 hr; format: functional, organism-based
In short: (§1)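 Suspension in 0.5% methylcellulose given ip to mice; corneal stimulation with 0.2 ms monopolar rectangular pulses at 6 Hz for 3 s from a constant current device, mice restrained then released to observation cage. Protected if normal exploratory behaviour resumed within 10 s of stimulation. Scored as protected/tested, 4 mice per group.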

Mus musculus [3] = assay: Anticonvulsant activity in mouse assessed as protection against 6 Hz psychomotor seizure at 100 mg/kg, ip after 2 hrs; format: functional, organism-based; in short: as §1
Mus musculus [4] = assay: Neurotoxicity in mouse at 100 mg/kg, ip after 2 hrs by rotarod test; format: toxicity, organism-based; details: in vivo
In short: (§2)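 Mice were dosed ip with compound suspended in 0.5% methylcellulose. Rotarod: a 1 in. knurled rod turning at 6 rpm. Neurotoxicity was scored as failure to stay on the rod for at least 1 min in each of three trials. Results are given as the number of animals affected out of the number tested.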

Mus musculus [5] = assay: Anticonvulsant activity in mouse assessed as protection against 6 Hz psychomotor seizure at 100 mg/kg, ip after 0.5 hrs; format: functional, organism-based; in short: as §1
Mus musculus [6] = assay: Anticonvulsant activity in mouse assessed as protection against 6 Hz psychomotor seizure at 100 mg/kg, ip after 4 hrs; format: functional, organism-based; in short: as §1
Mus musculus [7] = assay: Neurotoxicity in mouse at 100 mg/kg, ip after 4 hrs by rotarod test; format: toxicity, organism-based; details: in vivo; in short: as §2
Mus musculus [8] = assay: Anticonvulsant activity in mouse assessed as protection against maximal electric shock-induced seizures at 100 mg/kg, ip measured after […]; format: functional, organism-based
Mus musculus [9] = assay: Anticonvulsant activity in mouse assessed as protection against maximal electric shock-induced seizures at 30 mg/kg, ip measured after 0.5 hrs; format: functional, organism-based
In short: (§3)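 Mice dosed ip with suspension in 0.5% methylcellulose; maximal electroshock applied at the listed time after dosing. Protection = abolition of hindlimb tonic extension component of seizure; reported as animals protected/animals tested.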

Mus musculus [10] = assay: Anticonvulsant activity in mouse assessed as protection against maximal electric shock-induced seizures at 30 mg/kg, ip measured after 4 hrs; format: functional, organism-based; in short: as §3
Mus musculus [11] = assay: Anticonvulsant activity in mouse assessed as protection against maximal electric shock-induced seizures at 100 mg/kg, ip measured after 0.5 hrs; format: functional, organism-based; in short: as §3
Mus musculus [12] = assay: Anticonvulsant activity in mouse assessed as protection against maximal electric shock-induced seizures at 100 mg/kg, ip measured after 1 hr; format: functional, organism-based; in short: as §3
Mus musculus [13] = assay: Anticonvulsant activity in mouse assessed as protection against maximal electric shock-induced seizures at 100 mg/kg, ip measured after 4 hrs; format: functional, organism-based; in short: as §3
Mus musculus [14] = assay: Anticonvulsant activity in mouse assessed as protection against maximal electric shock-induced seizures at 300 mg/kg, ip measured after 0.5 hrs; format: functional, organism-based; in short: as §3
Mus musculus [15] = assay: Anticonvulsant activity in mouse assessed as protection against maximal electric shock-induced seizures at 300 mg/kg, ip measured after 4 hrs; format: functional, organism-based; in short: as §3
Mus musculus [16] = assay: Anticonvulsant activity in mouse assessed as protection against subcutaneous pentylenetetrazol-induced seizures at 30 mg/kg, ip measured after 0.5 hrs; format: functional, organism-based
In short: (§4)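 Mice dosed ip as 0.5% methylcellulose suspension; pentylenetetrazole 85 mg/kg in 0.9% NaCl injected subcutaneously into posterior midline, animals watched at least 30 min. Protection = no threshold seizure (single clonic spasm episode lasting ≥5 s); scored protected/tested.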

Mus musculus [17] = assay: Anticonvulsant activity in mouse assessed as protection against subcutaneous pentylenetetrazol-induced seizures at 100 mg/kg, ip measured after 0.5 hrs; format: functional, organism-based; in short: as §4
Mus musculus [18] = assay: Anticonvulsant activity in mouse assessed as protection against subcutaneous pentylenetetrazol-induced seizures at 300 mg/kg, ip measured after 0.5 hrs; format: functional, organism-based; in short: as §4
Mus musculus [19] = assay: Anticonvulsant activity in mouse assessed as protection against subcutaneous pentylenetetrazol-induced seizures at 30 mg/kg, ip measured after 4 hrs; format: functional, organism-based; in short: as §4
Mus musculus [20] = assay: Anticonvulsant activity in mouse assessed as protection against subcutaneous pentylenetetrazol-induced seizures at 100 mg/kg, ip measured after 4 hrs; format: functional, organism-based; in short: as §4
Mus musculus [21] = assay: Anticonvulsant activity in mouse assessed as protection against subcutaneous pentylenetetrazol-induced seizures at 300 mg/kg, ip measured after 4 hrs; format: functional, organism-based; in short: as §4
Mus musculus [22] = assay: Neurotoxicity in mouse at 30 mg/kg, ip after […] by rotarod test; format: toxicity, organism-based; details: in vivo
Mus musculus [23] = assay: Neurotoxicity in mouse at 100 mg/kg, ip after 1 hr by rotarod test; format: toxicity, organism-based; details: in vivo; in short: as §2
Mus musculus [24] = assay: Neurotoxicity in mouse at 300 mg/kg, ip after 0.5 hrs by rotarod test; format: toxicity, organism-based; details: in vivo; in short: as §2
Mus musculus [25] = assay: Neurotoxicity in mouse at 300 mg/kg, ip after 4 hrs by rotarod test; format: toxicity, organism-based; details: in vivo; in short: as §2
Mus musculus [26] = assay: Anticonvulsant activity in ip dosed mouse assessed as protection against maximal electric shock-induced seizures; format: functional, organism-based
In short: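 Compound suspended in 0.5% methylcellulose and given ip to mice; screening doses 30, 100 and 300 mg/kg, read at 0.25–4 h. Protection was defined as abolition of hindlimb tonic extension.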

[27] = target: 5-hydroxytryptamine receptor 2C (Homo sapiens, UniProt P28335); assay: Displacement of [3H][…] from human recombinant 5-HT2C receptor expressed in HEK293 cells; format: cell-based
Chain of 5-hydroxytryptamine receptor 2C (P28335 whole entry): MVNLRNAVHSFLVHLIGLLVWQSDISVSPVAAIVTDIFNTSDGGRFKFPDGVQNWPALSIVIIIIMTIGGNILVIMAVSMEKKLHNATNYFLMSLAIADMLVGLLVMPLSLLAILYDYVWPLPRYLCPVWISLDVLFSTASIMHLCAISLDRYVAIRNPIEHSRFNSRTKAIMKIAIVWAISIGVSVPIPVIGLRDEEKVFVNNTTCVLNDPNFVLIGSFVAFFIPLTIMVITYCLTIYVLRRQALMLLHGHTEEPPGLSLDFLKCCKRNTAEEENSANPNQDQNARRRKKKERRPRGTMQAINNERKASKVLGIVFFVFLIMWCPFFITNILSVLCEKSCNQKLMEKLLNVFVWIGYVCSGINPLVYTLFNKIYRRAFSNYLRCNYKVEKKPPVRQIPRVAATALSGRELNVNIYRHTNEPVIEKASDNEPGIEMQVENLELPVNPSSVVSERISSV

Q: Which IC50 [1] does the source give for COc1ccc(CCN(C)CCCC(C#N)(c2cc(OC)c(OC)c(OC)c2)C(C)C)cc1OC (configuration not stated) [GALLOPAMIL] here?
A: 15 nM

Q: With Cc1ccc(OCCNC(C)CO)c(C)c1 (configuration not stated) as the molecule, how does the Activity (Mus musculus [2]) read?
A: inactive

Q: And the Activity (Mus musculus [3])?
A: inactive

Q: And the Activity (Mus musculus [4])?
A: Non-toxic

Q: What about the Activity (Mus musculus [5]) of the same molecule?
A: inactive

Q: What about the Activity (Mus musculus [6]) of the same molecule?
A: inactive

Q: What about the Activity (Mus musculus [7]) of the same molecule?
A: Non-toxic

Q: For Cc1cccc(OCCCNCC(O)c2ccccc2)c1C (configuration not stated), which Activity (Mus musculus [8]) is on record?
A: inactive

Q: And the Activity (Mus musculus [9])?
A: inactive

Q: And the Activity (Mus musculus [10])?
A: inactive

Q: And the Activity (Mus musculus [11])?
A: inactive

Q: And the Activity (Mus musculus [12])?
A: inactive

Q: What about the Activity (Mus musculus [13]) of the same molecule?
A: inactive

Q: What about the Activity (Mus musculus [14]) of the same molecule?
A: Active

Q: What about the Activity (Mus musculus [15]) of the same molecule?
A: inactive

Q: And the Activity (Mus musculus [16])?
A: inactive

Q: What about the Activity (Mus musculus [17]) of the same molecule?
A: inactive

Q: And the Activity (Mus musculus [18])?
A: inactive

Q: What about the Activity (Mus musculus [19]) of the same molecule?
A: inactive

Q: What about the Activity (Mus musculus [20]) of the same molecule?
A: inactive

Q: What about the Activity (Mus musculus [21]) of the same molecule?
A: inactive

Q: What about the Activity (Mus musculus [22]) of the same molecule?
A: Toxic

Q: What about the Activity (Mus musculus [23]) of the same molecule?
A: Toxic

Q: What about the Activity (Mus musculus [24]) of the same molecule?
A: Toxic

Q: What about the Activity (Mus musculus [25]) of the same molecule?
A: Toxic

Q: For Cc1cccc(C)c1OCC(C)N (configuration not stated) [MEXILETINE], which EC50 (Mus musculus [26]) is on record?
A: 20 mg/kg

Q: Which IC50 [27] does the source give for COc1cc(OC)c(C(=O)CCCCN2CCC3(CC2)NC(=O)NC3=O)cc1NS(=O)(=O)c1ccc(C(F)(F)F)cc1 [RS-102,221] here?
A: 1.5 nM

— ChEMBL document CHEMBL3774372, “Design, physico-chemical properties and biological evaluation of some new N-[(phenoxy)alkyl]- and N-{2-[2-(phenoxy)ethoxy]ethyl}aminoalkanols as anticonvulsant agents” (Bioorg Med Chem, 2016)
